The values that follow come from publication PMC3594046 (Bioorganic & medicinal chemistry letters, 2013).

Assay [1] deals with T1, TRβ-LBD / SRC2-2 peptide interaction (Homo sapiens, UniProt P10828).
T1 sequence (P10828 217-461 limits assumed): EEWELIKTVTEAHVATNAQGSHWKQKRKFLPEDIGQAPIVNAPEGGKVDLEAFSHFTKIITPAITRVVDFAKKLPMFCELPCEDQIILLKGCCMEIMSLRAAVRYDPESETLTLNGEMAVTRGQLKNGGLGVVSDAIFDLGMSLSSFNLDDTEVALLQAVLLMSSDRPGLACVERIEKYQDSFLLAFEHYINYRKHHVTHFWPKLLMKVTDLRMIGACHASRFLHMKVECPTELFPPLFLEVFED
Briefly: Fluorescence polarization. The format is binding. In short, it runs like this:
(§1)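 Fluorescence polarization competition assays: TRβ-LBD with Texas Red-labelled SRC2-2 peptide, and VDR with SRC2-3 peptide. Test compounds were 3-fold serially diluted in DMSO from a 10,000 μM top concentration and pin-transferred into the assay solutions. Each run was in triplicate and repeated twice, giving 6 replicates. EC50 is reported as the mean with standard deviation.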
In general terms: Polarisation of emitted light reports the rotation of a fluorescent probe.

The target of the next assay is T2, TRα / SRC2-2 interaction (Homo sapiens, UniProt P10827).
T2 sequence (P10827 1-410 isoform P10827-2): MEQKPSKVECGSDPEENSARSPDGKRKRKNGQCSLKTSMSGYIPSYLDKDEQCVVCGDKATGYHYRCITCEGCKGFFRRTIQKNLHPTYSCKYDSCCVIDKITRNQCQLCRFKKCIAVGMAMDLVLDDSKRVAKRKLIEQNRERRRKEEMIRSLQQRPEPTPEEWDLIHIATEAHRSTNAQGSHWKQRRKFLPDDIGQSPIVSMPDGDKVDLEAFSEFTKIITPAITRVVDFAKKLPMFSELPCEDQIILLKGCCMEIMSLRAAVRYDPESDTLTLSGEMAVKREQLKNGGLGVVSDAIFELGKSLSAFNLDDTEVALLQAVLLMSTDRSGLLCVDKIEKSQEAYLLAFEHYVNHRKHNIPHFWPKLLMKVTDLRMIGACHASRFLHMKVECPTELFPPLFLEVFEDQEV
Briefly: FP competition assay, TRα-coactivator. The format is binding. The note with it: in words.

The subject of assay [2] is PEPCK gene transcription (TR-responsive) in HepG2 cells. Briefly: RT-PCR of T3-induced PEPCK transcription in HepG2 cells. The note with it: HepG2, co-treated with T3 (100 nM) and compound (1 μM and 100 nM), 24 h. In kind it is cell-based. The method, boiled down:
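HepG2 cells were co-treated for 24 h with T3 (100 nM) and test compound at 1 μM or 100 nM. Controls were a T3 ligand antagonist and a known coactivator antagonist. mRNA was isolated and converted to cDNA, and diluted cDNA was used for real-time PCR of PEPCK. Fold induction was calculated by the ΔΔCt method, with two independent experiments in triplicate and standard errors.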

Assay [3] deals with T3, vitamin D receptor (VDR) / SRC2-3 interaction (Homo sapiens, UniProt P11473).
T3 sequence (P11473 1-427): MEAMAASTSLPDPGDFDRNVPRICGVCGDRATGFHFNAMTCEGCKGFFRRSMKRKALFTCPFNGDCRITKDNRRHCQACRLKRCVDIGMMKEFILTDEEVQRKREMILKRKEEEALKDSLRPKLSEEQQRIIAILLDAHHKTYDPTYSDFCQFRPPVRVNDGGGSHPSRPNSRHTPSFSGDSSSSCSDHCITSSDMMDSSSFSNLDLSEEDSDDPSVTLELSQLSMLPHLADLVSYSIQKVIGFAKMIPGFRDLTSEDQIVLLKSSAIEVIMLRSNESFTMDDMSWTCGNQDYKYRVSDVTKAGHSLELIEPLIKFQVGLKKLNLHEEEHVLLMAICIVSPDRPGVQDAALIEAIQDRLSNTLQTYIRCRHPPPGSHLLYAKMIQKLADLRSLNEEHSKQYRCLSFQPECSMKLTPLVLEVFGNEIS
Put plainly: FP competition assay, VDR-SRC2-3 interaction. The format is binding. In short, it runs like this:
as §1

For `CS(=O)(=O)c1ccc(C(=O)NCC(=O)NC23CC4CC(CC(C4)C2)C3)cc1[N+](=O)[O-]` [3{1,1}], the EC50 (commonly the midpoint of the concentration-response curve) in assay [1] was found to be 16 µM. In turn, `CCCN(C(=O)CNC(=O)c1ccc(S(C)(=O)=O)c([N+](=O)[O-])c1)c1ccccc1` [3{1,12}] returned an EC50 in assay [1] of 6.6 µM. In the case of `CS(=O)(=O)c1ccc(C(=O)NCC(=O)N(Cc2ccccc2)c2ccccc2)cc1[N+](=O)[O-]` [3{1,13}], at TRα / SRC2-2 interaction, the “TRα-COA antagonism compared with TRβ” value is listed as “slightly more potency against TRα”. `CS(=O)(=O)c1ccc(C(=O)NCC(=O)N(Cc2ccccc2)Cc2ccccc2)cc1[N+](=O)[O-]` [3{1,18}]: the EC50 in assay [1] was 3.6 µM. In addition, the “Transcription of the PEPCK gene” value in assay [2] is given as “inhibited by the MSNBA 3{1,18} in dose-dependent manner”. For the same compound, at TRα / SRC2-2 interaction, the “TRα-COA antagonism compared with TRβ” value is “slightly more potency against TRα”. In assay [1], `CN(C(=O)CNC(=O)c1ccc(S(C)(=O)=O)c([N+](=O)[O-])c1)c1ccccc1` [3{1, 11}] registered an EC50 of 5.8 µM.

With `CS(=O)(=O)c1ccc(C(=O)NCCCC(=O)NC23CC4CC(CC(C4)C2)C3)cc1[N+](=O)[O-]` [3{3,1}], in assay [1], the EC50 was 11 µM. Turning to `CS(=O)(=O)c1ccc(C(=O)NCCCC(=O)N2CCN(c3ccc(C(F)(F)F)cc3)CC2)cc1[N+](=O)[O-]` [3{3,24}], in assay [1] (FP assay, in words), the “Activity against TR-SRC interaction” value is “inactive”. For the same compound, the EC50 in assay [3] came out at 7 µM.

In turn, `CN(CC(=O)NC12CC3CC(CC(C3)C1)C2)C(=O)c1ccc(S(C)(=O)=O)c([N+](=O)[O-])c1` [3{4,1}] showed an EC50 in assay [1] above 60 µM. In assay [1], `CCCN(C(=O)CN(C)C(=O)c1ccc(S(C)(=O)=O)c([N+](=O)[O-])c1)c1ccccc1` [{4,12}] displayed an EC50 above 60 µM. In the case of `CN(CC(=O)N(Cc1ccccc1)Cc1ccccc1)C(=O)c1ccc(S(C)(=O)=O)c([N+](=O)[O-])c1` [{4, 18}], the EC50 in assay [1] was above 60 µM.
